Measurements taken from ChEMBL document CHEMBL4130342, “New semi-synthetic analogs of oleuropein show improved anticancer activity in vitro and in vivo” (Eur J Med Chem, 2017).

Tests used:
HL-60 = test: Antiproliferative activity against human HL60 cells after 72 hrs by MTT reduction assay; format: functional, cell-based; details: HL-60, 72 h
Outline: (§1)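 MTT reduction assay; adherent lines left to adhere overnight, suspension lines (HL-60, K562) seeded on the day. […] Incubation was 72 h at 37°C, with MTT added for the last 4 h. OD read at 545 nm (reference 690 nm). IC50 from 100(A0-A)/A0=50; means ± SD of 3 independent experiments.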

Mus musculus [1] = test: Toxicity in C57BL/6 mouse allografted with mouse B16-F1 cells assessed as effect on mouse survival at 600 ug, ip administered every other day up to day 29; format: organism-based; details: in vivo
Outline: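 Male C57BL/6 mice (6-8 wk) were injected sc with 10⁵ B16.F1 cells on day 0. From day 11 they received ip doses in 200 µL PBS every other day, 8 doses in total, with PBS controls. Tumors were caliper-measured every two days and the animals monitored to day 29 for signs of toxicity. Groups of 5.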

PBMC [2] = test: Induction of apoptosis in human PBMC assessed as late apoptotic cells at 150 ug/ml after 24 hrs by propidium iodide staining-based flow cytometric method (reference value: 0.6%); format: cell-based
Mus musculus [3] = test: (§2) In vivo induction of tumor-reactive immune response in C57BL/6 mouse allografted with mouse B16-F1 cells assessed as splenocyte-mediated mouse WEHI 164 cell lysis at 600 ug, ip administered every other day up to day 29 measured on day 29 post last dose by flow cytometric method (reference value: 1.2 to 1.6); format: functional
Outline: (§3)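 Male C57BL/6 mice (6-8 wk) were injected sc in the right flank with 10⁵ B16.F1 cells in PBS on day 0. From day 11, when tumors were palpable, they received ip doses in 200 µL PBS every other day (8 doses; 5 mice/group). On day 29, splenocytes were co-cultured unstimulated with targets at E:T 100:1 for 6 h at 37°C. CD107a/b MFI was read by flow cytometry, 2 mice/group tested individually.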

B16-F1 [4] = test: Induction of apoptosis in mouse B16-F1 cells assessed as early apoptotic cells at 283.90 uM after 48 hrs by propidium iodide staining-based flow cytometric method (reference value: 0.2%); format: functional
PBMC [5] = test: Induction of apoptosis in human PBMC assessed as necrotic cells at 300 ug/ml after 24 hrs by propidium iodide staining-based flow cytometric method (reference value: 1%); format: cell-based
MCF7 = test: Antiproliferative activity against human MCF7 cells after 72 hrs by MTT reduction assay; format: functional, cell-based; details: MCF7, 72 h; outline: as §1
HCT-116 = test: Antiproliferative activity against human HCT116 cells after 72 hrs by MTT reduction assay; format: functional, cell-based; details: HCT-116, 72 h
Outline: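 MTT reduction assay; adherent lines left to adhere overnight, suspension lines (HL-60, K562) seeded on the day. Incubation was 72 h at 37°C, with MTT added for the last 4 h.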

PBMC [6] = test: Induction of apoptosis in human PBMC assessed as necrotic cells at 600 ug/ml after 24 hrs by propidium iodide staining-based flow cytometric method (reference value: 1%); format: cell-based
B16-F1 [7] = test: Induction of apoptosis in mouse B16-F1 cells assessed as late apoptotic cells at 283.90 uM after 24 hrs by propidium iodide staining-based flow cytometric method (reference value: 0.9%); format: functional
Mus musculus [8] = test: as §2, with “splenocyte-mediated NK-sensitive” for “splenocyte-mediated”, “YAC-1” for “WEHI 164”, “1.7)” for “1.6)”; format: functional; outline: as §3
PBMC [9] = test: Induction of apoptosis in human PBMC assessed as early apoptotic cells at 300 ug/ml after 24 hrs by propidium iodide staining-based flow cytometric method (reference value: 0.1%); format: cell-based
PBMC [10] = test: Induction of apoptosis in human PBMC assessed as late apoptotic cells at 500 ug/ml after 24 hrs by propidium iodide staining-based flow cytometric method (reference value: 0.6%); format: cell-based
B16-F1 [11] = test: Induction of apoptosis in mouse B16-F1 cells assessed as late apoptotic cells at 283.90 uM after 72 hrs by propidium iodide staining-based flow cytometric method (reference value: 1.4%); format: functional
Mus musculus [12] = test: as §2, with “300” for “600”; format: functional; outline: as §3
PBMC [13] = test: Induction of apoptosis in human PBMC assessed as necrotic cells at 400 ug/ml after 24 hrs by propidium iodide staining-based flow cytometric method (reference value: 1%); format: cell-based
PBMC [14] = test: Induction of apoptosis in human PBMC assessed as late apoptotic cells at 300 ug/ml after 24 hrs by propidium iodide staining-based flow cytometric method (reference value: 0.6%); format: cell-based
HeLa = test: Antiproliferative activity against human HeLa cells after 72 hrs by MTT reduction assay; format: functional, cell-based; outline: as §1
Mus musculus [15] = test: as §2, with “splenocyte-mediated syngeneic” for “splenocyte-mediated”, “B16-F1” for “WEHI 164”, “3.3” for “1.2”, “3.9)” for “1.6)”; format: functional; outline: as §3
[16] = Antiproliferative activity against human FM3 cells after 72 hrs by MTT reduction assay; format: functional, cell-based; outline: as §1
PBMC [17] = test: Induction of apoptosis in human PBMC assessed as early apoptotic cells at 600 ug/ml after 24 hrs by propidium iodide staining-based flow cytometric method (reference value: 0.1%); format: cell-based
SK-BR-3 = test: Antiproliferative activity against human SKBR3 cells after 72 hrs by MTT reduction assay; format: functional, cell-based; details: SK-BR-3, 72 h; outline: as §1
PBMC [18] = test: Induction of apoptosis in human PBMC assessed as early apoptotic cells at 500 ug/ml after 24 hrs by propidium iodide staining-based flow cytometric method (reference value: 0.1%); format: cell-based
PBMC [19] = test: Induction of apoptosis in human PBMC assessed as necrotic cells at 500 ug/ml after 24 hrs by propidium iodide staining-based flow cytometric method (reference value: 1%); format: cell-based
PBMC [20] = test: Induction of apoptosis in human PBMC assessed as early apoptotic cells at 150 ug/ml after 24 hrs by propidium iodide staining-based flow cytometric method (reference value: 0.1%); format: cell-based
B16-F1 [21] = test: Induction of apoptosis in mouse B16-F1 cells assessed as necrotic cells at 283.90 uM after 48 hrs by propidium iodide staining-based flow cytometric method (reference value: 1%); format: functional
PBMC [22] = test: Induction of apoptosis in human PBMC assessed as early apoptotic cells at 400 ug/ml after 24 hrs by propidium iodide staining-based flow cytometric method (reference value: 0.1%); format: cell-based
Mus musculus [23] = test: as §2, with “splenocyte-mediated syngeneic” for “splenocyte-mediated”, “B16-F1” for “WEHI 164”, “300” for “600”, “3.3” for “1.2”, “3.9)” for “1.6)”; format: functional; outline: as §3
B16-F1 [24] = test: Induction of apoptosis in mouse B16-F1 cells assessed as early apoptotic cells at 283.90 uM after 72 hrs by propidium iodide staining-based flow cytometric method (reference value: 0.4%); format: functional

C/C=C1/[C@H](O[C@@H]2O[C@H](CO)[C@@H](O)[C@H](O)[C@H]2O)OC=C(C(=O)OC)[C@H]1CC(=O)OCCc1ccc(O)c(O)c1 [OLEUROPEIN]
IC50 (HL-60): 54.3 µM
Activity (Mus musculus [1]): Non-Toxic
Activity (PBMC [2]): 1.5%
Flu intensity (Mus musculus [3]): 2.5 - 2.7
Activity (B16-F1 [4]): 13.6%
Activity (PBMC [5]): 3.9%
IC50 (MCF7): 162 to 170 µM
IC50 (HCT-116): 182 to 185 µM
Activity (PBMC [6]): 16.4%
Activity (B16-F1 [7]): 6.9%
Flu intensity (Mus musculus [8]): 2.9 - 3.3
Activity (PBMC [9]): 1.2%
Activity (PBMC [10]): 6.3%
Activity (B16-F1 [11]): 15.5%
Flu intensity (Mus musculus [12]): 1.1 - 1.3
Activity (PBMC [13]): 4.3%
Activity (PBMC [14]): 1.9%
IC50 (HeLa): 265 to 276 µM
Flu intensity (Mus musculus [15]): 6.6 - 7.5
IC50 [16]: 269 to 275 µM
Activity (PBMC [17]): 6.5%
IC50 (SK-BR-3): 160 µM
Activity (PBMC [18]): 3.1%
Activity (PBMC [19]): 10.3%
Activity (PBMC [20]): 0.8%
Activity (B16-F1 [21]): 4.2%
Activity (PBMC [22]): 1.6%
Flu intensity (Mus musculus [23]): 3.2 - 3.9
Activity (B16-F1 [24]): 22.5%
